Five compounds from ChEMBL document CHEMBL1770116, “Glycoglycerolipid analogues inhibit PKC translocation to the plasma membrane and downstream signaling pathways in PMA-treated fibroblasts and human glioblastoma cells, U87MG” (Eur J Med Chem, 2011) can be followed below.

Each structure is given as a SMILES string. Active and inactive are the calls of the source. The rule behind the calls is not given here.

In assay [1] the target is T1, Protein kinase C (PKC) (Homo sapiens) (UniProt O94806+P41743+P17252+P05129+Q05655+P05771+Q05513+Q02156+P24723+Q15139+Q04759). Briefly: Inhibition of PKC activation in PMA-treated human fibroblasts assessed as inhibition of translocation to plasma membrane at 0.2 uM pretreated for 1 hr followed by 15 mins challenged with PMA by Western blot/densitometric analysis. The gist of the method:
(§1)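 Primary human dermal fibroblasts in 10% FBS DMEM, pretreated 1 h at 37 °C with compound (ethanol vehicle, 0.2–2 range), then 100 nM PMA for 15 min. Controls received 0.005% ethanol ± PMA. 10 µg membrane protein on 10% SDS-PAGE/PVDF, probed with anti-PKC; densitometry. IC50 derived from the inhibition curve.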
On the technique in general: Immunoblotting shows a protein as a band on a membrane.

For assay [2], the target named is T1, Protein kinase C (PKC) (Homo sapiens). Briefly: Inhibition of PKC activation in PMA-treated human fibroblasts assessed as inhibition of translocation to plasma membrane at 2 uM pretreated for 1 hr followed by 15 mins challenged with PMA by Western blot/densitometric analysis. Summed up: as §1
The target is the same in assay [3]. The experiment in a line: Inhibition of PKC activation in human U87MG cells assessed as inhibition of translocation to plasma membrane at 2 uM after 24 hrs by Western blot/densitometric analysis. Format: cell-based. The settings on record: U-87MG ATCC. The gist of the method:
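U87MG cells (4 × 10^5) cultured in DMEM high glucose/10% FBS, treated 24 h at 37 °C; controls received 0.005% ethanol. Means ± S.D. of three experiments, Student's t-test.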

The nature of assay [4]: Antitumor activity against human U87MG cells assessed as reduction in [3H]thymidine incorporation at 2 uM after 24 hrs by beta counting. Format: functional, U-87MG ATCC. Set-up: scale not given: the % may be the effect or the level left. Summed up: (§2)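 [3H]thymidine incorporation in U87MG cells: 4 × 10^4 cells plated, treated 24 h or 48 h; […] [3H]thymidine added for final 4 h at 37 °C; radioactivity counted in trichloroacetic acid-insoluble material by β-counter. Means ± S.D. of four experiments.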

Assay [5] deals with T1, Protein kinase C (PKC) (Homo sapiens). Briefly: Inhibition of PKC activation in PMA-treated human fibroblasts assessed as decrease in MEK phosphorylation at 2 uM pretreated for 1 hr followed by 15 mins challenged with PMA by Western blot/densitometric analysis. The gist of the method: (§3)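 Primary human dermal fibroblasts, 5 × 10^5 cells seeded in DMEM/10% FBS; after 24 h, compound (ethanol vehicle) in 10% FBS DMEM for 1 h at 37 °C, then 100 nM PMA for 15 min. Controls received 0.005% ethanol ± PMA. Cells sonicated; 25 µg total lysate run on 10% SDS-PAGE, blotted to PVDF and probed with phospho-specific antibodies; densitometry.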

Assay [6] in a line: Antitumor activity against human U87MG cells assessed as reduction in [3H]thymidine incorporation at 2 uM after 48 hrs by beta counting. Format: functional, U-87MG ATCC. Further details: scale not given: the % may be the effect or the level left. The gist of the method:
as §2

Assay [7] in a line: Suppression of PKC delta mRNA expression in PMA-treated human fibroblasts at 2 uM pretreated for 1 hr followed by 15 mins challenged with PMA by RT-PCR analysis. Format: functional, cell-based. The settings on record: Fibroblast. The gist of the method: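 Fibroblasts pretreated 1 h, then 100 nM PMA for 15 min. RNA taken for real-time PCR of PKCα and PKCδ with SYBR Green and 0.2 µM primers. Cycling: 95 °C for 3 min, then 40 cycles of 95 °C 10 s / 58 °C 30 s; specificity checked by melting curve. Means ± S.D. of four experiments, Student's t-test.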

For a further assay, the target named is Protein kinase C (PKC). The experiment in a line: Inhibition of PKC activation in PMA-treated human fibroblasts assessed as inhibition of translocation to plasma membrane cells pretreated for 1 hr followed by 15 mins challenged with PMA by Western blot/densitometric analysis. Summed up:
as §1

The target in assay [8] is T1, Protein kinase C (PKC) (Homo sapiens). Briefly: Inhibition of PKC activation in PMA-treated human fibroblasts assessed as decrease in FAK phosphorylation at 2 uM pretreated for 1 hr followed by 15 mins challenged with PMA by Western blot/densitometric analysis. The gist of the method:
as §3

For assay [9] the target is unchanged. The experiment in a line: Inhibition of PKC activation in PMA-treated human fibroblasts assessed as decrease in Raf phosphorylation at 2 uM pretreated for 1 hr followed by 15 mins challenged with PMA by Western blot/densitometric analysis. Summed up:
as §3

Assay [10] shares this target. Briefly: Inhibition of PKC activation in PMA-treated human fibroblasts assessed as decrease in ERK1/2 phosphorylation at 2 uM pretreated for 1 hr followed by 15 mins challenged with PMA by Western blot/densitometric analysis. The gist of the method:
as §3

Assay [11] concerns U-87 MG. Briefly: Inhibition of human U87MG cell migration at 2 uM pretreated for 48 hrs measured after 6 to 30 hrs of scratching by scratch migration assay relative to control. Format: functional, cell-based. As to conditions: U-87MG ATCC. The gist of the method:
(§4)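 U87MG cells (8 × 10^4) pretreated 48 h in 10% FBS DMEM, ethanol-only controls. Wound width photographed under phase contrast at 0, 6, 24 and 30 h post-scratch.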

Assay [12] has as its system U-87 MG. Briefly: Inhibition of human U87MG cell migration assessed as reduction in wound size at 2 uM pretreated for 48 hrs measured after 30 hrs of scratching by scratch migration assay relative to control. It counts as functional, U-87MG ATCC. Summed up: as §4

For orientation: inhibition means how much of the control response was suppressed. Regarding `OCC(CO)O[C@@H]1O[C@H](CO)[C@H](O)[C@H](O)[C@H]1O`, the inhibition in assay [1] is 27%; in assay [2], 50%.

As for `CCCCCC(=O)OC[C@H]1O[C@@H](OC(CO)CO)[C@H](O)[C@@H](O)[C@H]1O`, the inhibition came out at 35% in assay [1] and 64% in assay [2].

`CCCCCCCCCC(=O)OC[C@H]1O[C@@H](OC(CO)CO)[C@H](O)[C@@H](O)[C@H]1O`: in assay [3], the inhibition entry is “inactive”.

Usually IC50 stands for the point on the concentration scale where inhibition reaches its midpoint. For `CC(C)CC(=O)OC[C@H]1O[C@@H](OC(CO)CO)[C@H](O)[C@@H](O)[C@H]1O`, the Activity in assay [4] is 25%; in assay [6] it was 30%. In addition, the inhibition in [1] worked out at 23%; in [3], 58%; in assay [2], 99%. In addition, the inhibition result (in [5]; in [8]; in assay [9]; in assay [10]; in the assay with U-87 MG [11]) was “Active” in each case. In addition, the result in assay [7] was Active. For the same compound, the IC50 at Protein kinase C (PKC) amounted to 480 nM. The inhibition at 2 µM in the assay with U-87 MG [12] was 16%.

Consider `O=C(CC1CCCCC1)OC[C@H]1O[C@@H](OC(CO)CO)[C@H](O)[C@@H](O)[C@H]1O`, for which the inhibition in assay [1] came to 38%; in assay [2], 52%.
